Results as given in ChEMBL document CHEMBL4028907, “Semisynthesis and Biological Evaluation of Xanthone Amphiphilics as Selective, Highly Potent Antifungal Agents to Combat Fungal Resistance” (J Med Chem, 2017).
In brackets after ≈: the same amount, converted by molar mass. Activity calls are given as the source filed them. The calls are words filed in the database; no cut-off is given here.

Experiments:
[1] = system: Candida albicans; experiment: Antifungal activity against Candida albicans ATCC 10231 after 24 hrs by two fold serial dilution method; format: functional; details: ATCC 10231, 24 h
Summary of the method: (§1)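 Candida grown on Sabouraud dextrose agar at 35 °C for 24 h, adjusted to ~5×10^3 CFU/mL. Two-fold dilutions from 100 to 0.78 μg/mL in Sabouraud dextrose broth, incubated at 35 °C for 24 h. MIC is the lowest concentration inhibiting growth by eye and by OD600. CLSI-based with minor modifications.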

[2] = system: Candida albicans; experiment: Antifungal activity against drug resistant Candida albicans DF2672R after 24 hrs by two fold serial dilution method; format: functional; summary of the method: as §1
[3] = Selectivity index, ratio of HC50 for New Zealand white rabbit RBC to MIC for Candida albicans ATCC 10231
[4] = system: Candida albicans; experiment: Antifungal activity against Candida albicans DF1976R after 24 hrs by two fold serial dilution method; format: functional; summary of the method: as §1
[5] = system: Candida albicans; experiment: Antifungal activity against Candida albicans ATCC90028 after 24 hrs by two fold serial dilution method; format: functional; details: ATCC90028, 24 h; summary of the method: as §1
[6] = system: Candida albicans; experiment: Antifungal activity against Candida albicans ATCC24433 after 24 hrs by two fold serial dilution method; format: functional; details: ATCC24433, 24 h; summary of the method: as §1
[7] = system: Candida albicans; experiment: Antifungal activity against Candida albicans ATCC11651 after 24 hrs by two fold serial dilution method; format: functional; details: ATCC11651, 24 h; summary of the method: as §1
[8] = system: Fusarium solani; experiment: Antifungal activity against Fusarium solani 52628 after 48 hrs by two fold serial dilution method; format: functional; details: Fusarium solani, 52628, 48 h
Summary of the method: (§2)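 Moulds grown on potato dextrose agar, 30 °C, 4 days; inoculum adjusted to about 5×10^3 CFU/mL. Two-fold serial dilutions in RPMI-1640 broth, 100 to 0.78 μg/mL final, mixed with equal volume of cell suspension; incubated 30 °C, 48 h. MIC = lowest concentration inhibiting growth, judged visually and by OD530.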

[9] = system: Fusarium solani; experiment: Antifungal activity against Fusarium solani 62877 after 48 hrs by two fold serial dilution method; format: functional; details: Fusarium solani, 62877, 48 h; summary of the method: as §2
[10] = system: Fusarium solani; experiment: Antifungal activity against Fusarium solani MYA3636 after 48 hrs by two fold serial dilution method; format: functional; details: MYA3636, 48 h; summary of the method: as §2
[11] = system: Fusarium solani; experiment: Antifungal activity against Fusarium solani 46492 after 48 hrs by two fold serial dilution method; format: functional; details: Fusarium solani, 46492, 48 h; summary of the method: as §2
[12] = system: Aspergillus brasiliensis; experiment: Antifungal activity against Aspergillus brasiliensis TCC16404 after 48 hrs by two fold serial dilution method; format: functional; details: TCC16404, 48 h; summary of the method: as §2
[13] = system: Aspergillus flavus; experiment: Antifungal activity against Aspergillus flavus TCC 204304 after 48 hrs by two fold serial dilution method; format: functional; details: TCC 204304, 48 h; summary of the method: as §2
[14] = system: Aspergillus flavus; experiment: Antifungal activity against Aspergillus flavus TCC MYA3631 after 48 hrs by two fold serial dilution method; format: functional; details: TCC MYA3631, 48 h; summary of the method: as §2
[15] = system: Aspergillus fumigatus; experiment: Antifungal activity against Aspergillus fumigatus TCC MYA3626 after 48 hrs by two fold serial dilution method; format: functional; details: TCC MYA3626, 48 h; summary of the method: as §2
[16] = system: Aspergillus fumigatus; experiment: Antifungal activity against Aspergillus fumigatus TCC 90906 after 48 hrs by two fold serial dilution method; format: functional; details: TCC 90906, 48 h; summary of the method: as §2
[17] = system: Candida albicans; experiment: Fungicidal activity against drug resistant Candida albicans DF2672R at 8 times MIC after 24 hrs by time kill assay relative to control; format: functional
Summary of the method: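 Cells at 10^5–10^6 CFU/mL exposed to 1×, 2×, 4× or 8× MIC at 35 °C. Samples taken at 0.5, 1, 2, 4, 8 and 24 h, serially diluted in PBS and plated on SDA. CFU counted after 24 h at 35 °C; biological replicates.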

[18] = system: Fusarium oxysporum; experiment: Antifungal activity against Fusarium oxysporum MYA3461 after 48 hrs by two fold serial dilution method; format: functional; details: MYA3461, 48 h; summary of the method: as §2
[19] = system: Fusarium oxysporum; experiment: Antifungal activity against Fusarium oxysporum 64530 after 48 hrs by two fold serial dilution method; format: functional; details: Fusarium oxysporum, 64530, 48 h; summary of the method: as §2
[20] = system: Candida albicans; experiment: Antifungal activity against drug resistant Candida albicans DF2672R infected C57BL6 mouse cornea at 5% administered topically for every 20 mins during the first hour and every 1 hr during the next 6 hrs by serial dilution method; format: functional
Summary of the method: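 C57BL6 mice aged 7–8 weeks (19–23 g), immunosuppressed with cyclophosphamide 100 mg/kg ip at 4 days and 1 day before infection and on day 1 after. Left cornea scratched under xylazine/ketamine, then 20 μL of ~5×10^7 CFU/mL yeast in PBS applied. Treatment started 1 day later; PBS served as control; four mice per group. Corneal fungal load counted by serial dilution plating on SDA.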

C[C@@H]1C/C=C/C=C/C=C/C=C/[C@H](O[C@@H]2O[C@H](C)[C@@H](O)[C@H](N)[C@@H]2O)C[C@@H]2O[C@](O)(C[C@@H](O)C[C@H]3O[C@@H]3/C=C/C(=O)O1)C[C@H](O)[C@H]2C(=O)O [NATAMYCIN]
MIC [1]: 6.25 µg/mL (≈ 9.39 µM)
MIC [2]: 6.25 µg/mL (≈ 9.39 µM)
Selectivity Index [3]: 18.1
MIC [4]: 6.25 µg/mL (≈ 9.39 µM)
MIC [5]: 6.25 µg/mL (≈ 9.39 µM)
MIC [6]: 6.25 µg/mL (≈ 9.39 µM)
MIC [7]: 6.25 µg/mL (≈ 9.39 µM)
MIC [8]: 6.25 µg/mL (≈ 9.39 µM)
MIC [9]: 25 µg/mL (≈ 37.6 µM)
MIC [10]: 6.25 µg/mL (≈ 9.39 µM)
MIC [11]: 6.25 µg/mL (≈ 9.39 µM)
MIC [12]: 6.25 µg/mL (≈ 9.39 µM)
MIC [13]: > 50 µg/mL
MIC [14]: > 50 µg/mL
MIC [15]: 6.25 µg/mL (≈ 9.39 µM)
MIC [16]: 6.25 µg/mL (≈ 9.39 µM)
Activity [17]: 99.9%
MIC [18]: 3.13 µg/mL (≈ 4.7 µM)
MIC [19]: 6.25 µg/mL (≈ 9.39 µM)
Activity [20]: Active
